The subject of series [1] is T. muris. As to the kind of experiment: In vitro drug uptake and elimination by T. muris. In kind it is in vitro ADME, Trichuris muris.
For series [2], the system named is adult H. polygyrus. Description: In vitro drug activity against adult H. polygyrus, phenotypic readout. Type of series: cell-based, Heligmosomoides polygyrus. The conditions noted are these: 200 μM, 72 h. In outline:
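Adult H. polygyrus were dissected from NMRI mice from ten days post-infection onward. Four worms per drug were incubated in 2 ml at 200 μM for 72 h, with DMSO-matched worms as controls. Motility, transparency and morphology were scored from 3 (normal) to 0 (highly impaired or dead). Runs were done in duplicate and repeated once.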

The subject of series [3] is H. polygyrus. As to the kind of experiment: In vitro drug uptake and elimination by H. polygyrus. In kind it is in vitro ADME, Heligmosomoides polygyrus.
The subject of series [4] is H. polygyrus. Description: Uptake of albendazole and its metabolites by H. polygyrus in vivo. More on the design: species or system Heligmosomoides polygyrus in NMRI mice. Conditions: for albendazole in worms: oral 100 mg/kg, average. In outline: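 Female NMRI mice were infected by oral gavage with 80 H. polygyrus L3. Groups received 100 mg/kg albendazole, albendazole after 50 mg/kg ABT given 16 h earlier, or albendazole sulfoxide, orally or intraperitoneally. Four mice per time point were killed at 2, 5 or 8 h (intraperitoneal groups at 2 h only). Worms were recovered, and drug was quantified by HPLC-UV/vis and reported per ten worms.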

Series [5] is classed as in vivo, NMRI mice. The conditions noted are these: for albendazole in small intestinal mucosa / albendazole in stomach content: intraperitoneal 100 mg/kg, 2 h.
Series [6] relates to H. polygyrus. Conditions: oral 100 mg/kg, ref Unpublished data, 100 mg/kg, cited from earlier work.
For series [7], the system named is hookworm infections. Conditions: single oral dosage; ref Keiser and Utzinger, 2008; cited from earlier work.
Series [8] has as its system trichuriasis. Conditions: ref Keiser and Utzinger, 2008; cited from earlier work.
The test system of series [9] is T. muris. Description: Drug uptake by T. muris in vivo. Also on record: species or system Trichuris muris in C57BL/10 mice. The conditions noted are these: for drug quantity in worms, maximum: in vivo.
In series [10] the test system is T. muris. Conditions: ref Keiser et al., 2013, cited from earlier work.
Series [11] is classed as in vivo, C57BL/10 mice.
Series [12] deals with adult T. muris. The conditions noted are these: 72 h, ref Keiser et al., cited from earlier work.
For series [13] the following is noted: oral 100 mg/kg, rats; ref Cowan et al., 2016; cited from earlier work.

Like-named read-outs stand apart in the source and are kept apart here. Marks after values point to notes of the source that are not given here.

For `CCCS(=O)(=O)c1ccc2nc(NC(=O)OC)[nH]c2c1` [Albendazole sulfone, albendazole sulfone], the “albendazole in the parasite and the culture medium” value in series [1] (incubation 5-100 μM, 24 h) was “neither detected”. The “albendazole sulfoxide in the parasite and the culture medium” value in series [1] (incubation 5-100 μM, 24 h) was “neither detected”. For the same compound, the ABZSO2 in worms worked out at 122 ± 45 nmol/10 worms in series [1] (incubation at 5 μM, 24 h); 185 ± 55 nmol/10 worms in series [1] (incubation at 10 μM, 24 h); 421 ± 171 nmol/10 worms in series [1] (incubation at 25 μM, 24 h); 780 ± 258 nmol/10 worms in series [1] (incubation at 50 μM, 24 h); 1127 ± 451 nmol/10 worms in series [1] (incubation at 75 μM, 24 h); 1348 ± 447 nmol/10 worms in [1] (incubation at 100 μM, 24 h). Also, the ABZSO2 in worms in series [3] (incubation at 5 μM, 24 h) is 33 ± 10 nmol/10 worms; in [3] (incubation at 10 μM, 24 h), 51 ± 23 nmol/10 worms; in [3] (incubation at 25 μM, 24 h) it was 23 ± 8 nmol/10 worms; in [3] (incubation at 50 μM, 24 h), 30 ± 20 nmol/10 worms; in [3] (incubation at 75 μM, 24 h), 31 ± 8 nmol/10 worms; in series [3] (incubation at 100 μM, 24 h), 33 ± 21 nmol/10 worms. In addition, the “Drug effect (reduction of parasite viability)” value in series [2] turned out to be 40% [200 μM]; in series [2] (listed as albendazole sulfone) it was 40%. The “albendazole sulfoxide detected in worms” value in [3] (incubation 5 to 100 μM, 24 h, range or mean over the concentrations) turned out to be 15 nmol/10 worms. In addition, the “albendazole sulfone detected in worms” value in series [3] (incubation 5 to 100 μM, 24 h, range, mean or maximum over the concentrations) is 33 nmol/10 worms. Moreover, the ABZSO in medium in series [3] (incubation at 5 μM, 24 h) was 0.2 ± 0.1 µM; in series [3] (incubation at 10 μM, 24 h) it was 0.2 ± 0.1 µM; in [3] (incubation at 25 μM, 24 h), 0.4 ± 0.0 µM; in series [3] (incubation at 50 μM, 24 h) it was 0.3 ± 0.0 µM; in series [3] (incubation at 75 μM, 24 h), 0.3 ± 0.0 µM; in series [3] (incubation at 100 μM, 24 h), 0.2 ± 0.0 µM. In addition, the ABZSO in worms in [3] (incubation at 5 μM, 24 h) was 19 ± 10 nmol/10 worms; in series [3] (incubation at 10 μM, 24 h), 19 ± 3 nmol/10 worms; in series [3] (incubation at 25 μM, 24 h), 13 ± 11 nmol/10 worms; in [3] (incubation at 50 μM, 24 h) it was 9 ± 5 nmol/10 worms; in [3] (incubation at 75 μM, 24 h) it was 16 ± 11 nmol/10 worms; in series [3] (incubation at 100 μM, 24 h), 16 ± 8 nmol/10 worms.

`CCC[S+]([O-])c1ccc2[nH]c(NC(=O)OC)nc2c1` (stereo not shown) [Albendazole sulfoxide, albendazole sulfoxide]: the “Drug effect (reduction of parasite viability)” value in series [2] was found to be 60% [200 μM]. Also, in series [2] (listed as albendazole sulfoxide), the “Drug effect (reduction of parasite viability)” value was found to be 60%. Further, the albendazole in worms entry in series [4] was “No albendazole was detected”. In series [5], the “albendazole in small intestinal mucosa” value was “no albendazole was detected” and the “albendazole in stomach content” value was “no albendazole was detected”. Further, in [5] (oral 100 mg/kg, 5 h), the “albendazole sulfoxide in plasma, compared to the albendazole treatment” value is on record as 5.2 fold and the “albendazole sulfoxide in the mucosa of the small intestine” value is 137 µmol/g. Besides, the “albendazole sulfoxide in the mucosa of the small intestine” value in series [5] (oral 100 mg/kg, other time points (2 and 8 h)) is on record as “below 27 μmol/g”. Also, in series [3] (incubation 5 to 100 μM, 24 h), the “albendazole in the culture medium” value is reported as “Neither albendazole nor albendazole sulfone could be quantified” and the “albendazole sulfone in the culture medium” value is on record as “Neither albendazole nor albendazole sulfone could be quantified”.

As to `CCCSc1ccc2nc(NC(=O)OC)[nH]c2c1` [Albendazole, albendazole], the values for the Worm burden reduction in [6], in [6] (listed as albendazole) and in series [10] (oral 300 mg/kg) were 100% [100 mg/kg] ^a, 100% and 42% [300 mg/kg] ^c, respectively. The “albendazole sulfone in the culture medium” value in series [1] (incubation 5 to 100 μM, 24 h) is given as “not detected”; in series [3] (incubation 5 to 100 μM, 24 h), “could not be quantified”. Also, the ABZ in worms in series [1] (incubation at 5 μM, 24 h) was found to be 94 ± 44 nmol/10 worms; in series [1] (incubation at 10 μM, 24 h), 176 ± 83 nmol/10 worms; in [1] (incubation at 25 μM, 24 h), 263 ± 173 nmol/10 worms; in series [1] (incubation at 50 μM, 24 h), 551 ± 528 nmol/10 worms; in series [1] (incubation at 75 μM, 24 h), 598 ± 336 nmol/10 worms; in series [1] (incubation at 100 μM, 24 h) it was 641 ± 467 nmol/10 worms. Moreover, the ABZ in worms in series [3] (incubation at 5 μM, 24 h) came out at 13 ± 6 nmol/10 worms; in [3] (incubation at 10 μM, 24 h), 16 ± 5 nmol/10 worms; in [3] (incubation at 25 μM, 24 h), 5 ± 8 nmol/10 worms; in series [3] (incubation at 50 μM, 24 h) it was 28 ± 4 nmol/10 worms; in series [3] (incubation at 75 μM, 24 h) it was 55 ± 49 nmol/10 worms; in series [3] (incubation at 100 μM, 24 h), 10 ± 21 nmol/10 worms. Also, the cure rate in series [7] was 72%; in series [8] it was “below 36%”. Also, the “Drug effect (reduction of parasite viability)” value in series [2] was 50% [200 μM]; in series [2] (listed as albendazole), 50%. The “drug quantity in worms, maximum” value in series [9] is “up to 31 nmol per ten T. muris”. Also, the “albendazole in stomach content” value turned out to be 139 µmol/g in series [11] (intraperitoneal 100 mg/kg, 2 h); 114 µmol/g in [11] (oral 100 mg/kg, average between 2 and 8 h); 2217 µmol/g in series [5]. In addition, the “albendazole in the mucosa of the large intestine” value in [11] (intraperitoneal 100 mg/kg, 2 h) is 8 µmol/g. Also, the “albendazole in small intestine content” value in series [11] (oral 100 mg/kg, 5 and 8 h) was “around 5 μmol/g”; in series [11] (oral 100 mg/kg, 2 h), 394 µmol/g. Moreover, the “albendazole in large intestinal content” value in series [11] (oral 100 mg/kg, 2 h) amounted to 208 µmol/g; in series [11] (oral 100 mg/kg, 5 h), 57 µmol/g; in [11] (oral 100 mg/kg, 8 h), 16 µmol/g. Further, in series [11] (oral 100 mg/kg, 2 h), the “albendazole in the mucosa of the small intestine” value was found to be 5 µmol/g. The Drug effect in series [12] (incubation at >600 μM, 2012) was below 50% ^b. Moreover, in series [4] (in vivo, 100 mg/kg), the “albendazole quantity in worms, maximum” value was “up to 10 nmol per ten H. polygyrus”. Besides, in series [4], the albendazole in worms turned out to be 6.2 nmol/10 worms. In addition, the “albendazole in small intestinal mucosa” value in series [5] is “not found”. Further, in [5] (oral 100 mg/kg, 8 h), the “albendazole in the mucosa” value is 13 µmol/g. Moreover, the “albendazole in large intestine content” value turned out to be 99 µmol/g in series [5] (oral 100 mg/kg, end of the decrease over time (2-8 h)) and 462 µmol/g in series [5] (oral 100 mg/kg, start of the decrease over time (2-8 h)). Further, in series [3] (incubation at 50 μM, longer than 8 h), the “albendazole in worms, plateau” value was determined as 29 nmol/10 worms.

For the compound `CN1CCCN=C1/C=C/c1cccc(O)c1` [Oxantel pamoate, oxantel pamoate], the EC50 in [12] (serial dilution, 2013) was 4 µM.

In the case of `CN1CCCN=C1/C=C/c1cccc(O)c1.O=C(O)c1cc2ccccc2c(Cc2c(O)c(C(=O)O)cc3ccccc23)c1O` [Oxantel pamoate, oxantel pamoate], in series [1] (exposure at 25 μM), the “time after which uptake ceased” value amounted to 8 h. Moreover, the OxP in worms in [1] (incubation at 5 μM, 24 h) was found to be 13 ± 9 nmol/10 worms; in [1] (incubation at 10 μM, 24 h), 27 ± 9 nmol/10 worms; in series [1] (incubation at 25 μM, 24 h), 65 ± 5 nmol/10 worms; in [1] (incubation at 50 μM, 24 h), 155 ± 41 nmol/10 worms; in series [1] (incubation at 75 μM, 24 h), 169 ± 24 nmol/10 worms; in series [1] (incubation at 100 μM, 24 h) it was 197 ± 46 nmol/10 worms. Besides, the “oxantel pamoate in plasma” value in series [13] is “could not quantify”. Besides, in series [9], the “drug quantity in worms, maximum” value is listed as at most 34 nmol per ten T. muris. Further, the “oxantel pamoate in worms” value in series [9] (intraperitoneal 50 mg/kg, 2 h) is reported as “no compound could be quantified”; in [9] (oral 100 mg/kg, 5 h), 34 nmol/10 worms; in series [9] (oral 100 mg/kg, 8 h) it was 22 nmol/10 worms. The Worm burden reduction in series [10] (oral 10 mg/kg) is 93% [10 mg/kg] ^c. For the same compound, in [11] (intraperitoneal 50 mg/kg, 2 h), the “oxantel pamoate in the large intestine” value worked out at 7 µmol/g. The “oxantel pamoate in the mucosal tissue of the large intestine” value in series [11] (intraperitoneal 50 mg/kg, 2 h) worked out at 17 µmol/g. Further, in [11] (intraperitoneal 50 mg/kg, 2 h), the “oxantel pamoate in the mucosal tissue of the small intestine” value came to 2 µmol/g. The “oxantel pamoate in the small intestine” value in [11] (intraperitoneal 50 mg/kg, 2 h) turned out to be 7 µmol/g. Moreover, the “oxantel pamoate in the stomach” value in series [11] (intraperitoneal 50 mg/kg, 2 h) was 5 µmol/g. Also, in [11] (intraperitoneal 50 mg/kg, 2 h, below the LLOQ), the “oxantel pamoate plasma level” value was 0.21 µM. The “plasma concentration of the administered drug” value in [11] (oral 100 mg/kg, 2-8 h (all times)) is below 700 nM. In addition, the “administered drug in the small intestinal mucosa” value in series [11] (oral 100 mg/kg, 5 and 8 h) was found to be 2 µmol/g. Moreover, the “administered drug in the large intestine” value in series [11] (oral 100 mg/kg, 2 h) is 6 µmol/g; in [11] (oral 100 mg/kg, 5 h), 359 µmol/g; in [11] (oral 100 mg/kg, 8 h), 110 µmol/g. The “administered drug in the mucosa of the small intestine” value in [11] (oral 100 mg/kg, 2 h) came to 31 µmol/g. The “administered drug in the small intestine” value in series [11] (oral 100 mg/kg, 2 h) was found to be 1951 µmol/g; in series [11] (oral 100 mg/kg, 5 h), 54 µmol/g; in series [11] (oral 100 mg/kg, 8 h), 61 µmol/g. Further, the “administered drug in the stomach” value is 5278 µmol/g in series [11] (oral 100 mg/kg, 2 h); 302 µmol/g in [11] (oral 100 mg/kg, 5 h); 364 µmol/g in series [11] (oral 100 mg/kg, 8 h).

(Values after PMC5377441 (International Journal for Parasitology: Drugs and Drug …, 2017).)
